# This is one part of a sample in which hits are shown more often than they occur.
# IDH1 R132H inh: inhibitors of IDH1 R132H reductase, primary screen, biochemical, plate reader, single point | Isocitrate dehydrogenase [NADP] cytoplasmic (Homo sapiens), O75874 | diaphorase/resazurin fluorescence, 60 min | inhibition, % at 10 µM | 0.18% of 70,000 active; in the data active means inhibition above about 34%; inconclusive means no clear call, values can overlap the other calls; inactive means below about 11%
# GASC1 inh: inhibitors of GASC-1 (KDM4C) histone demethylase, primary screen, biochemical, single concentration HTS. GST-KDM4C 2-372, H3K9me3 peptide, LANCE TR-FRET. inhibition, % at 12.5 µM. 0.15% of 96,000 active. AID 720574, 2013;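 active means mean replicate inhibition above about 25%, with at least 55% of replicates also reaching it, limit read from the data, passing the limit was not always enough; inconclusive means only one of those two conditions met; inactive means neither condition met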
# Target sequence (Q9H3R0 2-372 limits assumed): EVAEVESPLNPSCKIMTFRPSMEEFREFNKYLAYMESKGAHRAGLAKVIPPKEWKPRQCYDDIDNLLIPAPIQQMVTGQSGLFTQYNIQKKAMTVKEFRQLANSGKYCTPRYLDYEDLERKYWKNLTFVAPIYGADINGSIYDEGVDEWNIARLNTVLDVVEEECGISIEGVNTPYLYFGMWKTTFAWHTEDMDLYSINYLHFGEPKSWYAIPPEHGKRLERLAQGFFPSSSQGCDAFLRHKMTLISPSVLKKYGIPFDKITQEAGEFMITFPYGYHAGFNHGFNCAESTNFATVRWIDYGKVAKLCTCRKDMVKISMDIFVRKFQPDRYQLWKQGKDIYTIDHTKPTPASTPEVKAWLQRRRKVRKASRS
#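 Material: GST-tagged GASC-1 (JMJD2C) catalytic fragment, aa 2-372 / Quantity: enzyme final amount 10 nM / Medium: HEPES buffer, pH 7.5, plus ascorbate / Doses: one test concentration per compound / Incubation: 30 min reaction, 60 min detection, RT / Measured by: LANCE TR-FRET / Read-out: inhibition from TR-FRET ratio decrease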
# T cruzi growth-1: T. cruzi intracellular proliferation inhibitors, primary screen, cell-based, beta-gal Tulahuen parasites, NIH3T3 host, luminescence | T. cruzi beta-gal in NIH3T3, GalScreen luminescence, 90 h | inhibition, % at 8.34 µM | 5.9% of 77,000 active | AID 624255, 2012;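 active means mean inhibition above about 93%, with at least 55% of replicates each passing it, limit read from the data, passing the limit was not always enough; inconclusive means only one of those two conditions holds; inactive means neither condition holds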
# T cruzi growth-2: T. cruzi intracellular proliferation inhibitors, confirmation, cell-based, NIH3T3 host, beta-gal parasite, luminescence, cherry-pick; shares compounds with T cruzi growth-1; T. cruzi beta-gal in NIH3T3, GalScreen luminescence, 90 h; inhibition, % at 8.35 µM; 72% of 5,600 active; AID 651739, 2012;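 active means mean replicate inhibition above about 95% and at least 55% of replicates individually reaching it, limit read from the data; inconclusive means only one of the two criteria is met; inactive means neither criterion is met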
# T cruzi growth-3: inhibitors of intracellular T. cruzi replication, confirmation, NIH3T3 host cells, beta-gal parasites, cherry-pick, set 2. shares compounds with T cruzi growth-1. T. cruzi beta-gal in NIH3T3, GalScreen luminescence, 90 h. inhibition, % at 2.09 µM. 21% of 5,600 active. AID 651740, 2012;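 active means mean inhibition above about 95%, with at least 55% of replicates also reaching it, limit read from the data; inconclusive means meets just one of the two conditions; inactive means meets neither condition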
# 3T3 cytotox: cytotoxicity in mouse NIH/3T3 fibroblasts, confirmation, cytotoxicity control for T. cruzi proliferation inhibitor project, cell-based, cherry-pick, single point. shares compounds with T cruzi growth-1. NIH/3T3 viability, CellTiter-Glo ATP luminescence, 90 h. cytotoxicity (signal decrease), % at 8.35 µM. 14% of 5,600 active;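 active means mean signal decrease across replicates above about 35% based on untreated-well scatter, with enough replicates individually passing, limit read from the data; inconclusive means no rule stated though some were filed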
# NIH3T3 tox 2: NIH/3T3 fibroblast cytotoxicity, confirmation, cytotoxicity control, cell-based, cherry-pick, single point, set 2 | AID 651744, 2012 | NIH/3T3 viability, CellTiter-Glo ATP luminescence, 90 h | inhibition, % at 24.9 µM | 56% of 5,600 active | shares compounds with T cruzi growth-1;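 active means mean loss of cell viability signal at or above a set limit, and enough replicates individually reaching it; inconclusive means meets only the mean limit or only the replicate share; inactive means meets neither condition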
# A number is an active result; n = inactive; u = inconclusive; x = no result given.
SMILES,IDH1 R132H inh,GASC1 inh,T cruzi growth-1,T cruzi growth-2,T cruzi growth-3,3T3 cytotox,NIH3T3 tox 2
Cc1ccc(S(=O)(=O)Nc2ccc3c(c2)CC(=O)N([C@H](C)CO)C[C@H](C)[C@@H](CN(C)S(=O)(=O)c2cccs2)O3)cc1,n,n,n,x,x,x,x
Cc1ccccc1S(=O)(=O)N(C)C[C@@H]1OCc2cnnn2CCCC(=O)N([C@H](C)CO)C[C@H]1C,n,n,n,x,x,x,x
C[C@H]1CN([C@@H](C)CO)C(=O)c2cccc(NC(=O)c3ccncc3)c2O[C@H]1CN(C)C(=O)Nc1cccc2ccccc12,n,n,96,u,n,n,n
O=C(Nc1ccc(F)cc1)Nc1ccc2c(c1)[C@H]1C[C@@H](CC(=O)N3CCOCC3)O[C@H](CO)[C@H]1O2,n,n,n,x,x,x,x
COc1ccc(S(=O)(=O)N[C@H]2CC[C@H](CC(=O)NCc3ccccc3F)O[C@H]2CO)cc1,n,n,n,x,x,x,x
C[C@@H]1CN([C@H](C)CO)S(=O)(=O)c2ccc(C#CC(C)(C)O)cc2O[C@H]1CN(C)Cc1ccc(-c2ccccc2)cc1,n,n,121,n,110,118,107
C[C@@H]1CN([C@H](C)CO)C(=O)c2cc(NC(=O)Nc3ccc4c(c3)OCO4)ccc2O[C@@H](C)CCCCO[C@@H]1CN(C)S(=O)(=O)c1ccc(Cl)cc1,n,n,n,x,x,x,x
COc1cccc(S(=O)(=O)N(C)C[C@@H]2Oc3ncc(C#Cc4ccc(F)cc4)cc3C(=O)N([C@H](C)CO)C[C@@H]2C)c1,n,n,108,103,n,n,n
C[C@@H]1CN([C@@H](C)CO)S(=O)(=O)c2ccc(-c3cccc(C(=O)N(C)C)c3)cc2O[C@@H]1CN(C)C(=O)Cc1ccccn1,n,n,x,x,x,x,x
Cc1ccc(S(=O)(=O)NCC[C@@H]2CC[C@H](NC(=O)c3cnccn3)[C@H](CO)O2)cc1,n,n,n,x,x,x,x
C[C@@H]1CN([C@@H](C)CO)C(=O)c2cccc(NC(=O)Nc3ccc(C(F)(F)F)cc3)c2O[C@H]1CN(C)Cc1ccc(Cl)c(Cl)c1,n,n,129.7,102.5,115.9,38.8,89.0
CO[C@@H]1CN(C)C(=O)c2cc(NC(=O)NC(C)C)ccc2OC[C@H](C)N(C)C[C@@H]1C,n,n,n,x,x,x,x
CCCC#Cc1ccc2c(c1)O[C@H](CN(C)C(=O)C1CCC1)[C@@H](C)CN([C@@H](C)CO)S2(=O)=O,x,n,108,102,n,n,39
Cc1noc(C)c1S(=O)(=O)Nc1ccc2c(c1)C(=O)N([C@@H](C)CO)C[C@@H](C)[C@H](CN(C)S(=O)(=O)c1ccc(Cl)cc1)OCCCC[C@@H](C)O2,x,n,n,x,x,x,x
CCCC(O)c1c(O)cccc1C1(O)CC(=O)C/C1=C\C(O)CC(=O)O (stereo not given),n,x,x,x,x,x,x
O=C(Nc1ccc(Cl)cc1)N[C@@H]1CC[C@H](CCNC(=O)c2ccccc2F)O[C@@H]1CO,n,n,n,x,x,x,x
C[C@@H]1CCCCO[C@H](CN(C)Cc2ccc(C(F)(F)F)cc2)[C@H](C)CN([C@@H](C)CO)C(=O)c2cc(NC(=O)Nc3ccc4c(c3)OCO4)ccc2O1,n,n,n,x,x,x,x
O=C(C[C@@H]1CC[C@H]2[C@@H](COC[C@H](O)CN2Cc2ccc(Cl)cc2)O1)Nc1nccs1,x,n,n,x,x,x,x
Cc1ccc(S(=O)(=O)N(C)C[C@H]2Oc3cc(-c4cccc(F)c4)ccc3S(=O)(=O)N([C@H](C)CO)C[C@H]2C)cc1,n,n,121,102,n,n,43
CN(C)C(=O)C[C@H]1CC[C@H]2[C@@H](COc3ccc(NC(=O)c4ccc(F)c(F)c4)cc3C(=O)N2C)O1,x,n,n,x,x,x,x
Cc1noc(C)c1S(=O)(=O)N(C)C[C@H]1OCCCC[C@@H](C)Oc2ccc(NS(=O)(=O)c3ccc(Cl)cc3)cc2C(=O)N([C@@H](C)CO)C[C@H]1C,x,n,108,102,100,n,26
C[C@@H]1CN([C@H](C)CO)S(=O)(=O)c2ccc(-c3ccncc3)cc2O[C@H]1CN(C)C(=O)Nc1ccc(F)cc1,n,n,101,n,n,n,75
COc1ccc(S(=O)(=O)N(C)C[C@H]2OCCCC[C@H](C)Oc3ccc(NS(=O)(=O)c4ccccc4)cc3C(=O)N([C@H](C)CO)C[C@H]2C)cc1,x,n,n,x,x,x,x
C[C@@H]1CCCCO[C@@H](CN(C)C(=O)NC2CCCCC2)[C@H](C)CN([C@@H](C)CO)C(=O)c2cc(NS(=O)(=O)c3ccc(Cl)cc3)ccc2O1,n,n,n,x,x,x,x
Cc1ccc(S(=O)(=O)N(C)C[C@H]2OCCCC[C@H](C)Oc3ccc(NS(=O)(=O)c4ccccc4)cc3C(=O)N([C@H](C)CO)C[C@@H]2C)cc1,n,n,n,x,x,x,x
SMILES,IDH1 R132H inh,GASC1 inh,T cruzi growth-1,T cruzi growth-2,T cruzi growth-3,3T3 cytotox,NIH3T3 tox 2
COc1ccc(-c2ccc([C@H]3[C@H](C#N)N(C(=O)NC4CCCC4)[C@H]3CO)cc2)cc1,x,x,u,n,n,n,n
OC[C@H]1[C@H](c2ccc(C#Cc3cccnc3)cc2)[C@@H]2CN(Cc3ccccc3F)CCCCN12,x,n,112,111,n,n,103
Cc1cccc(-c2ccc([C@H]3[C@@H](CO)N4CCCCN(Cc5cccnc5)C[C@H]34)cc2)c1,x,n,99,97,n,45,105
Cc1ccc(-c2ccc3c(c2)O[C@@H](CN(C)Cc2cncnc2)[C@@H](C)CN([C@H](C)CO)S3(=O)=O)cc1,n,n,x,x,x,x,x
C[C@@H](NC(=O)C[C@H]1CC[C@@H](NC(=O)C2CCOCC2)[C@H](CO)O1)c1ccccc1,n,n,n,x,x,x,x
C[C@@H]1CN([C@@H](C)CO)C(=O)c2cc(C#CC3(O)CCCC3)cnc2O[C@H]1CN(C)Cc1ccccc1,n,n,n,x,x,x,x
CC(=O)N[C@H]1CC[C@H](CC(=O)NCc2ccc(Cl)cc2)O[C@H]1CO,n,n,n,x,x,x,x
C[C@H]1CN([C@@H](C)CO)C(=O)c2cccc(NC(=O)c3cnccn3)c2O[C@@H]1CN(C)Cc1ccccc1,n,n,n,x,x,x,x
C[C@@H]1CN([C@H](C)CO)C(=O)c2cc(/C=C/c3ccccc3)cnc2O[C@@H]1CN(C)C(=O)Nc1ccccc1F,n,n,n,x,x,x,x
C[C@@H]1CN([C@@H](C)CO)C(=O)c2cc(NC(=O)Nc3cccc4ccccc34)ccc2O[C@H]1CN(C)Cc1ccc(C(F)(F)F)cc1,x,n,96,106,n,n,n
CO[C@H](CN(C)S(=O)(=O)c1ccc(Cl)cc1)[C@H](C)CN(Cc1ccccc1Cl)[C@@H](C)CO,n,n,n,x,x,x,x
C[C@H](O)C#Cc1ccc([C@@H]2[C@@H](CO)N3CCCCN(C(=O)c4ccc(F)cc4)C[C@@H]23)cc1,x,n,n,x,x,x,x

# Screening data deposited in PubChem BioAssay by Broad Institute.
